Consider 17 compounds from ChEMBL document CHEMBL1122849, “Synthesis and properties of bis(2,2-dimethylaziridinyl)phosphinic amides: a series of new antineoplastic agents” (1985).

Molecules are shown by their SMILES. Where “and” joins values, the source holds several entries; their conditions need not be identical. Equal values may be shown once.

The subject of assay [1] is P388. The assay can be described thus: Compound was evaluated for the antineoplastic activity against P388 leukemia at an optimal dose of 100 mg/kg administered intraperitoneally. The assay is classed as functional, Mus musculus. Particulars: route intraperitoneal.
Assay [2] relates to P388. Nature of the assay: Compound was evaluated for the antineoplastic activity against P388 leukemia at an optimal dose of 256 mg/kg administered intraperitoneally. The assay is classed as functional, Mus musculus. Particulars: route intraperitoneal.
In assay [3] the test system is B16. Nature of the assay: Compound was evaluated for the antineoplastic activity on B16 Melanoma cells at the optimal dose of 18 mg/kg through intraperitoneal route on days 1,5, 9. The assay is classed as functional, Mus musculus.
Assay [4] deals with B16. Nature of the assay: Compound was evaluated for the antineoplastic activity on B16 Melanoma cells at the optimal dose of 24 mg/kg through intraperitoneal route on days 1,5,9. The assay is classed as functional, Mus musculus.
The test system of assay [5] is B16. Nature of the assay: Compound was evaluated for the antineoplastic activity on B16 Melanoma cells at the optimal dose of 36 mg/kg through intraperitoneal route on days 1,5, 9. The assay is classed as functional, Mus musculus.
Assay [6] has as its system Colon 26. Nature of the assay: Antitumor activity against C26 implants through intraperitoneal route along with the optimal dose of 80 mg/kg through intraperitoneal injection on 1,4 days. The assay is classed as functional, Mus musculus.
For assay [7], the system named is L1210. The assay can be described thus: Compound was evaluated for the antineoplastic activity on L1210 leukemia cell line at the optimal dose of 180 mg/kg administered intraperitoneally on day 1 following intraperitoneal implant of 10e 6 L1210 cells, in six mice.9. The assay is classed as functional, Mus musculus.
For assay [8], the system named is Colon 26. Nature of the assay: Antitumor activity against C26 implants through subcutaneous route along with the optimal dose of 60 mg/kg through intraperitoneal injection on 1,4 days. The assay is classed as functional, Mus musculus.
Assay [9] deals with B16. The assay can be described thus: Compound was evaluated for the antineoplastic activity on B16 Melanoma cells at the optimal dose of 120 mg/kg through intraperitoneal route on days 1,5,9. The assay is classed as functional, Mus musculus.
In assay [10] the test system is P388. The assay can be described thus: Compound was evaluated for the antineoplastic activity against P388 leukemia at an optimal dose of 128 mg/kg administered intraperitoneally. The assay is classed as functional, Mus musculus. Particulars: route intraperitoneal.
Assay [11] relates to B16. Nature of the assay: Compound was evaluated for the antineoplastic activity on B16 Melanoma cells at the optimal dose of 60 mg/kg through intraperitoneal route on days 1,5,9. The assay is classed as functional, Mus musculus.
In assay [12] the test system is B16. Nature of the assay: Compound was evaluated for the antineoplastic activity on B16 Melanoma cells at the optimal dose of 10 mg/kg through intraperitoneal route on days 1,5,9. The assay is classed as functional, Mus musculus.
Assay [13] relates to B16. The assay can be described thus: Compound was evaluated for the antineoplastic activity on B16 Melanoma cells at the optimal dose of 80 mg/kg through intraperitoneal route on days 1,5,9. The assay is classed as functional, Mus musculus.
The species named for assay [14] is Mus musculus. Nature of the assay: Tumor free mice out of 6 surviving to day 30 or beyond was determined. The assay is classed as functional. The method in brief: (§1)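 Surviving mice were autopsied when the experiment ended. A mouse was scored cured if tumor-free with no visible disease at day 30 (P388, L1210) or day 60 (B16, C26, M109). Groups held 6, 10 or 8 mice.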

Assay [15] has as its system B16. Nature of the assay: Compound was evaluated for the antineoplastic activity on B16 Melanoma cells at the optimal dose of 160 mg/kg through intraperitoneal route on days 1,5,9. The assay is classed as functional, Mus musculus.
The test system of assay [16] is L1210. Nature of the assay: Compound was evaluated for the antineoplastic activity on L1210 leukemia cell line at the optimal dose of 180 mg/kg administered intraperitoneally on day 1 following intraperitoneal implant of 10e 6 L1210 cells, in six mice. The assay is classed as functional, Mus musculus.
The test system of assay [17] is Colon 26. Nature of the assay: Antitumor activity against C26 implants through subcutaneous route along with the optimal dose of 25 mg/kg through intraperitoneal injection on 1,4 days. The assay is classed as functional, Mus musculus.
Assay [18] has as its system Colon 26. Nature of the assay: Antitumor activity against C26 implants through intraperitoneal route along with the optimal dose of 60 mg/kg through intraperitoneal injection on 1,4 days. The assay is classed as functional, Mus musculus.
The species named for assay [19] is Mus musculus. Nature of the assay: Tumor free mice out of 8 surviving to day 60 or beyond was determined. The assay is classed as functional. The method in brief:
as §1

The test system of assay [20] is B16. The assay can be described thus: Compound was evaluated for the antineoplastic activity on B16 Melanoma cells at the optimal dose of 100 mg/kg through intraperitoneal route on days 1,5,9. The assay is classed as functional, Mus musculus.
The subject of assay [21] is L1210. Nature of the assay: Compound was evaluated for the antineoplastic activity on L1210 leukemia cell line at the optimal dose of 60 mg/kg administered intraperitoneally on day 1 following intraperitoneal implant of 10e 6 L1210 cells, in six mice. The assay is classed as functional, Mus musculus.
In assay [22] the test system is M109. The assay can be described thus: Antitumor activity against M109 implants through subcutaneous route along with the optimal dose of 70 mg/kg through intraperitoneal route on 1,4 days. The assay is classed as functional, Mus musculus.
The subject of assay [23] is B16. Nature of the assay: (§2) Compound was evaluated for the antineoplastic activity on B16 Melanoma cells at the optimal dose of 40 mg/kg through intraperitoneal route on days 1,5,9. The assay is classed as functional, Mus musculus.
Assay [24] relates to B16. The description is as §2. The assay is classed as functional, Mus musculus. The source holds these as a separate data set.
In assay [25] the test system is B16. Nature of the assay: Compound was evaluated for the antineoplastic activity on B16 Melanoma cells at the optimal dose of 50 mg/kg through intraperitoneal route on days 1,5,9. The assay is classed as functional, Mus musculus.
For assay [26], the system named is Colon 26. The assay can be described thus: Antitumor activity against C26 implants through subcutaneous route along with the optimal dose of 50 mg/kg through intraperitoneal injection on 1,4 days. The assay is classed as functional, Mus musculus.
Assay [27] concerns M109. Nature of the assay: Antitumor activity against M109 implants through subcutaneous route along with the optimal dose of 70 mg/kg through intravenously route on 1,4 days. The assay is classed as functional, Mus musculus. As to conditions: route intravenous.
For assay [28], the species on record is Mus musculus. The assay can be described thus: Tumor free mice out of 10 surviving to day 60 was determined. The assay is classed as functional. The method in brief: as §1
The subject of assay [29] is M109. Nature of the assay: Antitumor activity against M109 implants through intraperitoneal route along with the optimal dose of 150 mg/kg through intraperitoneal route on 1,4 days. The assay is classed as functional, Mus musculus.
The test system of assay [30] is Colon 26. Nature of the assay: Antitumor activity against C26 implants through intraperitoneal route along with the optimal dose of 120 mg/kg through intraperitoneal injection on 1,4 days. The assay is classed as functional, Mus musculus.
Assay [31] concerns M109. The assay can be described thus: Antitumor activity against M109 implants through subcutaneous route along with the optimal dose of 100 mg/kg through intraperitoneal route on 1,4 days. The assay is classed as functional, Mus musculus.
Assay [32] relates to Colon 26. Nature of the assay: Antitumor activity against C26 implants through subcutaneous route along with the optimal dose of 120 mg/kg through intraperitoneal injection on 5,8 days. The assay is classed as functional, Mus musculus.
The test system of assay [33] is Colon 26. Nature of the assay: Antitumor activity against C26 implants through intraperitoneal route along with the optimal dose of 120 mg/kg through intraperitoneal injection on 5,8 days. The assay is classed as functional, Mus musculus.
The test system of assay [34] is P388. Nature of the assay: Compound was evaluated for the antineoplastic activity against P388 leukemia at an optimal dose of 80 mg/kg administered intraperitoneally. Particulars: route intraperitoneal. The assay is classed as functional, Mus musculus.
The test system of assay [35] is Colon 26. Nature of the assay: Antitumor activity against C26 implants through intraperitoneal route along with the optimal dose of 50 mg/kg through intraperitoneal injection on 1,4 days. The assay is classed as functional, Mus musculus.
Assay [36] has as its system P388. The assay can be described thus: Compound was evaluated for the antineoplastic activity against P388 leukemia at an optimal dose of 64 mg/kg administered intraperitoneally. The assay is classed as functional, Mus musculus. Particulars: route intraperitoneal.

In the assay with P388 [1], `CCOC(=O)NP(=O)(N1CC1(C)C)N1CC1(C)C` (stereo not drawn) [METUREDEPA] yielded a T/C of 244%.

In the assay on P388 [2], `CC1(C)CN1P(=O)(Nc1ccccc1)N1CC1(C)C` (stereo not drawn) [PHOSPHINIC ANILIDE DERIVATE] came in with a T/C of 169%.

For the compound `O=C(O)CCCc1ccc(N(CCCl)CCCl)cc1` [CHLORAMBUCIL], the T/C in the assay with B16 [3] stood at 132%; with B16 [4], 121%; in the assay with B16 [5], 125%.

Consider `CN(C)P(=O)(N1CC1(C)C)N1CC1(C)C` (stereo not drawn), for which the T/C in the assay on Colon 26 [6] is given as 127%; with L1210 [7], 207%; in the assay on Colon 26 [8], 125%; with B16 [9], 153%; with P388 [10] it was 272%; in the assay on B16 [11] it was 118%. In the assay on B16 [12], this compound gave a T/C of 108%.

As for `CN1CCN(P(=O)(N2CC2(C)C)N2CC2(C)C)CC1` (stereo not drawn), the values for the T/C in the assay with P388 [10] and in the assay with B16 [13] were 224% and 170%, respectively.

Compound `CC1(C)CN1P(=O)(NC1CCCCC1)N1CC1(C)C` (stereo not drawn) returned a T/C with P388 [2] of 106%.

`CCNP(=O)(N1CC1(C)C)N1CC1(C)C` (stereo not drawn): the results for the T/C with B16 [9] and with P388 [2] were 148% and 288%, respectively.

With `CCCNP(=O)(N1CC1(C)C)N1CC1(C)C` (stereo not drawn), the Survivors in the assay listed under Mus musculus [14] was 2. In addition, the results for the T/C in the assay with B16 [9], in the assay with P388 [2] and in the assay with B16 [13] were 144%, 363% and 162%, respectively.

Turning to `CC1(C)CN1P(=O)(N1CCOCC1)N1CC1(C)C` (stereo not drawn), the T/C in the assay with B16 [15] worked out at 160%; in the assay with P388 [2] it was 247%.

On to `CCCCNP(=O)(N1CC1(C)C)N1CC1(C)C` (stereo not drawn), for which the T/C with B16 [9] came to 157%; in the assay with P388 [2], 238%.

In turn, `CNP(=O)(N1CC1(C)C)N1CC1(C)C` (stereo not drawn) gave a Survivors in the assay listed under Mus musculus [14] of 1. The T/C in the assay with L1210 [16] was found to be 207%; with B16 [9], 153%; in the assay with P388 [10] it was 239%; in the assay with Colon 26 [17] it was 151%; in the assay with B16 [11], 120%; in the assay on B16 [12], 126%. For the same compound, the T/C in the assay with Colon 26 [18] is given as 166%.

Turning to `CC1(C)CN1P(=O)(N1CCCCC1)N1CC1(C)C` (stereo not drawn), the T/C in the assay with B16 [15] worked out at 132%; in the assay on P388 [2] it was 218%.

With `COCCCNP(=O)(N1CC1(C)C)N1CC1(C)C` (stereo not drawn), the Survivors in the assay filed under Mus musculus [14] was determined as 1. Also, the T/C is 225% with P388 [2] and 160% in the assay on B16 [13].

In turn, `O=P1(N(CCCl)CCCl)NCCCO1` (stereo not drawn) [CYCLOPHOSPHAMIDE ANHYDROUS] registered a Survivors in the assay listed under Mus musculus [19] of 1. Also, the T/C with B16 [20] was 143% and 205%; in the assay with B16 [9], 180%.

As to `CC1(C)CN1P(N)(=O)N1CC1(C)C` (stereo not drawn), the T/C in the assay on Colon 26 [6] is 221%; in the assay with B16 [20], 310% and 181%; in the assay with L1210 [21], 164%; in the assay on B16 [9] (120 mg/kg), 191% and 180%; with M109 [22], 99%; in the assay on B16 [23] it was 214%. The T/C in the assay on B16 [24] was found to be 110%; in the assay on P388 [2] it was 206%; in the assay on B16 [25], 123%; in the assay with Colon 26 [26], 127%; in the assay on M109 [27], 104%; with M109 [29], 157%. Further, the T/C was determined as 210% with B16 [13] and 190% in the assay with Colon 26 [30]. The Survivors in the assay filed under Mus musculus [19] was 3 and 2; in the assay listed under Mus musculus [28] it was 3 and 2.

As to `CCOP(=O)(N1CC1(C)C)N1CC1(C)C` (stereo not drawn), the T/C was 104% in the assay on M109 [31]; 188% and 119% in the assay on B16 [20]; 130% in the assay with Colon 26 [32]; 144% with Colon 26 [33]; 272% with P388 [34]; 146% in the assay with M109 [29]. This compound also gave a Survivors in the assay filed under Mus musculus [14] of 2.

With `CN(C)CCCNP(=O)(N1CC1(C)C)N1CC1(C)C` (stereo not drawn), the T/C in the assay with Colon 26 [35] was 170%; with B16 [13] (80 mg/kg), 210% and 172%; with P388 [36], 231%. This compound also gave a Survivors in the assay listed under Mus musculus [28] of 2.

As a reminder, the T/C is the result in the treated group divided by that in the control group, in per cent.
